ChEMBL document CHEMBL4811251 (Eur J Med Chem, 2021)

Legend:
[1] = system: MV4-11; experiment: Induction of cell cylce arrest in human MV4-11 cells assessed as accumulation of cells at G1 phase at 3 uM after 72 hrs by RNase A/propidium iodide staining based flow cytometry (reference value: 64.41%); type: functional
Outline: (§1)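 MV4-11 cells were seeded at 8 × 10⁴, held overnight at 37 °C with 5% CO2, then treated 72 h at 3 or 10 µM against a DMSO diluent control. Pellets were fixed in 70% ethanol on ice for 15 min, then stained 1 h at room temperature with PI, 0.1 mg/mL RNase A and 0.05% Triton X-100. Sub-G1, G1, S and G2/M fractions were read by flow cytometry.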

[2] = Half life in Sprague-Dawley rat at 20 mg/kg, po measured upto 24 hrs by LC/MS/MS analysis; type: ADME, organism-based; conditions: in vivo
[3] = target: CDK9/cyclin T1 (Homo sapiens) (UniProt O60563+P50750); experiment: Inhibition of CDK9/Cyclin T1 (unknown origin) assessed as residual activity at 1 uM relative to control; type: protein-complex assay
[4] = target: Macrophage colony-stimulating factor 1 receptor (Homo sapiens, UniProt P07333); experiment: Inhibition of human FMS using KKKSPGEYVNIEFG as substrate incubated for 40 mins in presence of [gamma-33ATP] by scintillation counting based radiometry assay
Macrophage colony-stimulating factor 1 receptor, sequence (P07333 whole entry): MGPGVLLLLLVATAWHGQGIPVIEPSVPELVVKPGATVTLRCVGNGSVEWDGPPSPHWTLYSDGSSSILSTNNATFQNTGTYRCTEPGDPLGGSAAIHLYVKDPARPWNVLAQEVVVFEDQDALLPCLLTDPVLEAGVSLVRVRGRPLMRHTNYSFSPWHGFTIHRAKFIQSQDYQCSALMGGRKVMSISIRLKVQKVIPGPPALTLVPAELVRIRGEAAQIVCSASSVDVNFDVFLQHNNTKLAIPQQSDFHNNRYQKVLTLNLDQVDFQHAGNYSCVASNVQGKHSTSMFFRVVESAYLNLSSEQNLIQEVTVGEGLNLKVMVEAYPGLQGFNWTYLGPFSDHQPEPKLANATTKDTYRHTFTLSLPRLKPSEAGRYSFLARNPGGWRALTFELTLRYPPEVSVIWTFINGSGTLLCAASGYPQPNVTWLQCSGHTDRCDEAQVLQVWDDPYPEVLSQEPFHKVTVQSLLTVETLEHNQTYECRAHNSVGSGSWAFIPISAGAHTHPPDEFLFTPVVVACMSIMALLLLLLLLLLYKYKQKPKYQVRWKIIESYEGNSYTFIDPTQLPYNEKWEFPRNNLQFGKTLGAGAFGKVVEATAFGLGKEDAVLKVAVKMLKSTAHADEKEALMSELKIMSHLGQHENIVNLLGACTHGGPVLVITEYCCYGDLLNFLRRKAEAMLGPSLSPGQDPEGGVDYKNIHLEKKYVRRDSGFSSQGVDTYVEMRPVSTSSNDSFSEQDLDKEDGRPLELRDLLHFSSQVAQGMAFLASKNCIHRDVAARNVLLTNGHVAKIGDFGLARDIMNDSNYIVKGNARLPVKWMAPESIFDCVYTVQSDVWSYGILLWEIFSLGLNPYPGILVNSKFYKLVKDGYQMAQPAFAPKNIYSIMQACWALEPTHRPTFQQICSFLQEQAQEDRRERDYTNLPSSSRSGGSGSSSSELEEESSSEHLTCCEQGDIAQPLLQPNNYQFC

[5] = system: MOLM-13; experiment: Antiproliferative activity against human MOLM-13 cells assessed as growth inhibition incubated for 72 hrs by MTT assay; type: functional
[6] = system: MV4-11; experiment: Induction of apoptosis in human MV4-11 cells assessed as viable cells at 3 uM after 72 hrs by Annexin V FITC/PI staining based flow cytometry analysis (reference value: 93.63%); type: functional; conditions: read-out: Activity
[7] = Cmax in Sprague-Dawley rat at 20 mg/kg, po measured upto 24 hrs by LC/MS/MS analysis; type: ADME, organism-based; design: route oral, dose 20 mg/kg, time <=24; conditions: in vivo
[8] = system: MV4-11; experiment: Induction of apoptosis in human MV4-11 cells assessed as necrotic cells at 3 uM after 72 hrs by Annexin V FITC/PI staining based flow cytometry analysis (reference value: 0.23%); type: functional
[9] = Cmax in Sprague-Dawley rat at 5 mg/kg, iv measured upto 24 hrs by LC/MS/MS analysis; type: ADME, organism-based; design: route intravenous, dose 5 mg/kg, time <=24; conditions: in vivo
[10] = Volume of distribution at steady state in BALB/c mouse at 2 mg/kg, iv measured upto 24 hrs by LC/MS/MS analysis; type: ADME, organism-based; conditions: in vivo, read-out: Vdss
[11] = target: CDK8/Cyclin C (Homo sapiens, UniProt P49336); experiment: Inhibition of CDK8/Cyclin C (unknown origin) using RBER-CHKtide as substrate in presence of [33P]gammaATP incubated for 60 mins by microplate scintillation counter analysis
[12] = target: Glycogen synthase kinase-3 alpha (Homo sapiens) (UniProt P49840); experiment: Inhibition of GSK3alpha (unknown origin) assessed as residual activity at 1 uM relative to control
Glycogen synthase kinase-3 alpha (Homo sapiens), sequence (P49840 2-483 limits assumed): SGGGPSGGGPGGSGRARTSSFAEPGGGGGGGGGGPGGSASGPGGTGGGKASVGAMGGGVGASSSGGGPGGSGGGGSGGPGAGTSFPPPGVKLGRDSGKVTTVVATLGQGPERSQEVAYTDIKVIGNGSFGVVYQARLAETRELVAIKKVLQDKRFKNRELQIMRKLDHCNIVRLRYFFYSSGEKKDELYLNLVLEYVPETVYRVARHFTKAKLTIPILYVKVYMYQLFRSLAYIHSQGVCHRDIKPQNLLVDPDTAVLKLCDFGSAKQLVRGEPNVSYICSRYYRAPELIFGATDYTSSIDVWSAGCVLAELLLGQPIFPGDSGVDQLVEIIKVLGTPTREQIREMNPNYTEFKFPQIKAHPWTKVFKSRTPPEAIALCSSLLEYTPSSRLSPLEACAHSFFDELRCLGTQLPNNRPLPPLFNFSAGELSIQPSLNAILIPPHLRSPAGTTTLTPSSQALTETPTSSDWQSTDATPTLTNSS

[13] = system: MV4-11; experiment: Induction of apoptosis in human MV4-11 cells assessed as early apoptotic cells at 10 uM after 72 hrs by Annexin V FITC/PI staining based flow cytometry analysis (reference value: 2.73%); type: functional
[14] = target: Protein kinase C theta (Homo sapiens) (UniProt Q04759); experiment: Inhibition of PKC theta (unknown origin) assessed as residual activity at 1 uM relative to control
Protein kinase C theta (Homo sapiens), sequence (Q04759 whole entry, looked up): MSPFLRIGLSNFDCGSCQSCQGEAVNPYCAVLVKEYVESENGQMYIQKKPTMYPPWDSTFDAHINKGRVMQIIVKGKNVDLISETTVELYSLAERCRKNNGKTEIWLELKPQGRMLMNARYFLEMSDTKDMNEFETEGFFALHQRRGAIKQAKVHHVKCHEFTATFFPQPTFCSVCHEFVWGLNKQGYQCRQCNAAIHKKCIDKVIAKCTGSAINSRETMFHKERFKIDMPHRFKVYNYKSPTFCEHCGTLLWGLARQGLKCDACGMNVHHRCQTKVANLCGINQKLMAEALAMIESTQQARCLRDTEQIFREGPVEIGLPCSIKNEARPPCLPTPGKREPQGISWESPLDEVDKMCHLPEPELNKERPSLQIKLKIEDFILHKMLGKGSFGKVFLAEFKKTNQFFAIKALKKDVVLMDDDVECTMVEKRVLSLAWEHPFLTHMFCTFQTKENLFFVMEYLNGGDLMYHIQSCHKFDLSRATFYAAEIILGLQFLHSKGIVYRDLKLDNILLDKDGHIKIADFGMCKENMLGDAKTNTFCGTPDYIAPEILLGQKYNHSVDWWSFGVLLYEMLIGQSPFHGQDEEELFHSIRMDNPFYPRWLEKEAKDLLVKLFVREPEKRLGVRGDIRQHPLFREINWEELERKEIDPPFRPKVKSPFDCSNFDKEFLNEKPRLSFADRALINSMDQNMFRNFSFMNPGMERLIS

[15] = system: MV4-11; experiment: Induction of cell cylce arrest in human MV4-11 cells assessed as accumulation of cells at S phase at 3 uM after 72 hrs by RNase A/propidium iodide staining based flow cytometry (reference value: 18.81%); type: functional; outline: as §1
[16] = Cmax in BALB/c mouse at 2 mg/kg, iv measured upto 24 hrs by LC/MS/MS analysis; type: ADME, organism-based; design: route intravenous, dose 2 mg/kg, time <=24; conditions: in vivo
[17] = system: MV4-11; experiment: Induction of cell cylce arrest in human MV4-11 cells assessed as accumulation of cells at S phase at 10 uM after 72 hrs by RNase A/propidium iodide staining based flow cytometry (reference value: 18.81%); type: functional; outline: as §1
[18] = target: T1, Leucine-rich repeat serine/threonine-protein kinase 2 (Homo sapiens, UniProt Q5S007); experiment: Inhibition of human LRRK2 using RLGRDKYKTLRQIRQ as substrate after 40 mins in presence of [gamma-33ATP] by scintillation counting based radiometry assay
T1 sequence (Q5S007 whole entry): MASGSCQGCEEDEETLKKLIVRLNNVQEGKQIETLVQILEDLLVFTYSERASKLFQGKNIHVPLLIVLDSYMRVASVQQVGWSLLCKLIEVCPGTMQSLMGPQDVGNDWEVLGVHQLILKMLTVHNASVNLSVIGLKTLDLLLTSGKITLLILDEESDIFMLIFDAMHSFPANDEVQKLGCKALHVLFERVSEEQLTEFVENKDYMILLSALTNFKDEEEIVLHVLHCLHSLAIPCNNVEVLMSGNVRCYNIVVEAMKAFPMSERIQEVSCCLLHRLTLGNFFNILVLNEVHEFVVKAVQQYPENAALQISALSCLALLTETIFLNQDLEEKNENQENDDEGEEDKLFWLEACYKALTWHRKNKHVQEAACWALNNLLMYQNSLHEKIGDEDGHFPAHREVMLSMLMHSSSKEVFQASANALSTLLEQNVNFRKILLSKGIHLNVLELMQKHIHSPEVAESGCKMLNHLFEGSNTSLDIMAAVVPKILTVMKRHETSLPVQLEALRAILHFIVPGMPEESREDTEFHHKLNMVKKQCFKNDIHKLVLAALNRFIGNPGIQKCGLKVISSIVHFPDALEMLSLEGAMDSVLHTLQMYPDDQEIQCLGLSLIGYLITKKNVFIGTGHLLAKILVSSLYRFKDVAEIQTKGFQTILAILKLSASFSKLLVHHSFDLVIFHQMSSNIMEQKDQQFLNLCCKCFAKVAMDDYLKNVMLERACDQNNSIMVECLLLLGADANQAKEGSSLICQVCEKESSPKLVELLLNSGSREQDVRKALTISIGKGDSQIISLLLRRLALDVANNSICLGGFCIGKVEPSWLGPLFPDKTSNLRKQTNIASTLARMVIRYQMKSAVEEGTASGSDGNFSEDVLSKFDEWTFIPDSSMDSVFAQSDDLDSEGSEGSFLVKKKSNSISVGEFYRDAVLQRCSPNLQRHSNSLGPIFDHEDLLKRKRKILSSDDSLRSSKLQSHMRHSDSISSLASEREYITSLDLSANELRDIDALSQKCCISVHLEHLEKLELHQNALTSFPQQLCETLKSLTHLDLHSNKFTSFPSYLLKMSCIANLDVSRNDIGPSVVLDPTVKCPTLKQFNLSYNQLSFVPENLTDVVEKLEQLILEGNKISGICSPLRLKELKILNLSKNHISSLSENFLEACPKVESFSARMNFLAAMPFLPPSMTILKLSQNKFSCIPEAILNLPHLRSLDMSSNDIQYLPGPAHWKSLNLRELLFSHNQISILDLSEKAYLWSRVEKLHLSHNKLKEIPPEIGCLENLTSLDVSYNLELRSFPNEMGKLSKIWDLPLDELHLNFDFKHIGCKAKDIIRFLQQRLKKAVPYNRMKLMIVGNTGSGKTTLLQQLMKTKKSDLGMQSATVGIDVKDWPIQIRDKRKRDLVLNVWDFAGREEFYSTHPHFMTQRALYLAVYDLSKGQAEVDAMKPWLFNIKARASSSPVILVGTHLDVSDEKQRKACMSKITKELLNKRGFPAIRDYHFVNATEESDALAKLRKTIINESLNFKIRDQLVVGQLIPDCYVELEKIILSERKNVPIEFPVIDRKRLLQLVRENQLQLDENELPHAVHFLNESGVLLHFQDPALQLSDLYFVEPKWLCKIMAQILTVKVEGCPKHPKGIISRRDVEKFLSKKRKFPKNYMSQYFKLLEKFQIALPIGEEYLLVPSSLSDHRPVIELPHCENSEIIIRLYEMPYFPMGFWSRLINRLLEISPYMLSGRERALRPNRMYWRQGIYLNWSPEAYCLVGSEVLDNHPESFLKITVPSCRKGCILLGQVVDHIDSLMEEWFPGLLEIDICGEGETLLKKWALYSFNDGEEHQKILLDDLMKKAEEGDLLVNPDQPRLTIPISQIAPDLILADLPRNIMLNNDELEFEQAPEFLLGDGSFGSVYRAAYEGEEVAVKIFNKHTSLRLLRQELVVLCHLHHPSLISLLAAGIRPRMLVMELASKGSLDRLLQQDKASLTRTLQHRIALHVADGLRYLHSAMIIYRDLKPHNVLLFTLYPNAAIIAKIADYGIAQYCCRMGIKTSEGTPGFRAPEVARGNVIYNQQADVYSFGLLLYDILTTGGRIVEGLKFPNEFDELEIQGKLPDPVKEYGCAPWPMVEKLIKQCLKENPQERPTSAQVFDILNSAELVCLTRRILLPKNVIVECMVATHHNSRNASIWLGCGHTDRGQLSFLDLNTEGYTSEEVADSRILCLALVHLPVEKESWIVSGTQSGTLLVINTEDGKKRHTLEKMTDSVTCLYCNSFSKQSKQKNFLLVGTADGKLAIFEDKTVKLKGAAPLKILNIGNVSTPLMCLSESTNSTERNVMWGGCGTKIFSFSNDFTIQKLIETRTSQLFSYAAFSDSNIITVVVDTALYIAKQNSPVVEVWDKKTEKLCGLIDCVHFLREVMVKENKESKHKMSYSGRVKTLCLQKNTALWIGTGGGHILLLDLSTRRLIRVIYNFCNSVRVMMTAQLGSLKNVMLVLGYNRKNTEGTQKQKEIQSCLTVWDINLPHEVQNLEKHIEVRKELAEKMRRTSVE

[19] = target: Cyclin-dependent kinase 1/cyclin B1 (Homo sapiens) (UniProt P06493+P14635); experiment: Inhibition of CDK1/Cyclin B (unknown origin) assessed as residual activity at 1 uM relative to control; type: protein-complex assay
[20] = Half life in BALB/c mouse at 2 mg/kg, iv measured upto 24 hrs by LC/MS/MS analysis; type: ADME, organism-based; conditions: in vivo
[21] = system: MV4-11; experiment: Induction of apoptosis in human MV4-11 cells assessed as late apoptotic cells at 3 uM after 72 hrs by Annexin V FITC/PI staining based flow cytometry analysis (reference value: 3.41%); type: functional
[22] = Cmax in BALB/c mouse at 10 mg/kg, po measured upto 24 hrs by LC/MS/MS analysis; type: ADME, organism-based; design: route oral, dose 10 mg/kg, time <=24; conditions: in vivo
[23] = target: Receptor-type tyrosine-protein kinase FLT3 (Homo sapiens) (UniProt P36888); experiment: Inhibition of human FLT3 at 1 uM using EAIYAAPFAKKK as substrate incubated for 40 mins in presence of [gamma-33ATP] by scintillation counting based radiometry assay relative to control
[24] = system: MV4-11; experiment: Antiproliferative activity against human MV4-11 cells assessed as growth inhibition after 72 hrs by resazurin assay; type: functional
Outline: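 MV4-11 cells kept at 37 °C with 5% CO2 in ATCC-recommended medium plus 10% FBS. In-house resazurin viability assay after 72 h exposure. GI50 reported as mean ± standard deviation from at least two replicates.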

[25] = system: MV4-11; experiment: Induction of cell cylce arrest in human MV4-11 cells assessed as accumulation of cells at G2 phase at 3 uM after 72 hrs by RNase A/propidium iodide staining based flow cytometry (reference value: 12.61%); type: functional; outline: as §1
[26] = system: MV4-11; experiment: Induction of cell cylce arrest in human MV4-11 cells assessed as accumulation of cells at G1 phase at 10 uM after 72 hrs by RNase A/propidium iodide staining based flow cytometry (reference value: 64.41%); type: functional; outline: as §1
[27] = system: MV4-11; experiment: Induction of apoptosis in human MV4-11 cells assessed as late apoptotic cells at 10 uM after 72 hrs by Annexin V FITC/PI staining based flow cytometry analysis (reference value: 3.41%); type: functional
[28] = system: MV4-11; experiment: Induction of apoptosis in human MV4-11 cells assessed as early apoptotic cells at 3 uM after 72 hrs by Annexin V FITC/PI staining based flow cytometry analysis (reference value: 2.73%); type: functional
[29] = target: T1, Leucine-rich repeat serine/threonine-protein kinase 2; experiment: Inhibition of human LRRK2 at 1 uM using RLGRDKYKTLRQIRQ as substrate after 40 mins in presence of [gamma-33ATP] by scintillation counting based radiometry assay relative to control
[30] = Oral bioavailability in BALB/c mouse at 10 mg/kg measured upto 24 hrs by LC/MS/MS analysis; type: ADME, organism-based; conditions: in vivo

Compound: Nc1ncc(-c2cc3ccccc3o2)c(N2CCC3(CCNC3=O)CC2)c1Cl
- Activity [1]: 75.73%
- half-life [2]: 6.99 h
- Activity [3]: 61%
- Ki [4]: 166 nM
- GI50 [5]: 5110 nM
- viability at 3 µM [6]: 89.5%
- Cmax [7]: 3.2 µM
- Activity [8]: 0.42%
- Cmax [9]: 9.36 µM
- Vd [10]: 1.24 L/kg
- Ki [11]: 9 nM
- Activity [12]: 61%
- Activity [13]: 1.96%
- Activity [14]: 61%
- Activity [15]: 10.03%
- Cmax [16]: 4.16 µM
- Activity [17]: 1.8%
- Ki [18]: 51 nM
- Activity [19]: 61%
- half-life [20]: 0.37 h
- Activity [21]: 8.24%
- Cmax [22]: 2.23 µM
- inhibition [23]: > 50%
- GI50 [24]: 600 nM
- Activity [25]: 8.11%
- Activity [26]: 90.92%
- Activity [27]: 14.01%
- Activity [28]: 1.81%
- inhibition [29]: > 50%
- bioavailability [30]: 33%
